# Data published in ChEMBL document CHEMBL5724801, “EUbOPEN Chemogenomics Library - Multiplex” (2024).
# Several values for one entry are separate records, joined by “and”; a condition that tells them apart may be missing. Equal entries are not always repeated.
# Test system: Fibroblast
# Assay: Multiplex assay against human fibroblast
# Type: toxicity, cell-based
# Method in brief: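 Live cells were stained at seeding with Hoechst33342, BioTracker Green Microtubule Cytoskeleton Dye, MitoTracker Red and Annexin V Alexa Fluor 680. Following compound addition, they were imaged on a CQ1 microscope at 37°C and 5% CO2 and gated by CellPathfinder machine learning into Hoechst high-intensity objects or normal cells, with normal cells split into healthy, pyknosed or fragmented nuclei and pyknosed cells into mitotic or apoptotic. Tubulin, mitochondrial-mass and membrane-permeability phenotypes are per cents of healthy-nucleus cells.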
# [1] = 12 h, 1 µM, compound concentration 1 uM
# [2] = 12 h, 10 µM, compound concentration 10 uM
# [3] = 24 h, 1 µM, compound concentration 1 uM
# [4] = 24 h, 10 µM, compound concentration 10 uM
# [5] = 48 h, 1 µM, compound concentration 1 uM
# [6] = 48 h, 10 µM, compound concentration 10 uM
smiles,measurement,setting,value
Nc1nc(-c2ccco2)c2cnn(Cc3ccccc3F)c2n1,Population Apoptotic (%),[1],50% and 45%
same,Population Healthy Nuclei (%),[1],78% and 50%
same,Population Hoechst High Intensity Objects (%),[1],0% and 6%
same,Population Membrane Permeable-Phenotype (%),[1],1% and 2%
same,Population Mitochondria Different-Phenotype (%),[1],2% and 5%
same,Population Mitotic Cells (%),[1],50% and 54%
same,Population Normal (%),[1],99% and 93%
same,Population Pyknosed Nuclei (%),[1],11% and 17%
same,Population Tubulin-Different-Phenotype (%),[1],26% and 42%
same,Total Cell Count,[1],189 and 144
same,Population Apoptotic (%),[2],54% and 47%
same,Population Fragmented Nuclei (%),[2],16% and 39%
same,Population Healthy Nuclei (%),[2],61% and 44%
same,Population Hoechst High Intensity Objects (%),[2],8% and 10%
same,Population Membrane Permeable-Phenotype (%),[2],0% and 5%
same,Population Mitochondria Different-Phenotype (%),[2],7% and 13%
same,Population Mitotic Cells (%),[2],45% and 52%
same,Population Normal (%),[2],91% and 89%
same,Population Pyknosed Nuclei (%),[2],21% and 16%
same,Population Tubulin-Different-Phenotype (%),[2],38% and 51%
same,Total Cell Count,[2],123 and 147
same,Population Apoptotic (%),[3],50% and 56%
same,Population Healthy Nuclei (%),[3],82% and 53%
same,Population Hoechst High Intensity Objects (%),[3],0% and 6%
same,Population Membrane Permeable-Phenotype (%),[3],0% and 4%
same,Population Mitochondria Different-Phenotype (%),[3],2% and 5%
same,Population Mitotic Cells (%),[3],50% and 43%
same,Population Normal (%),[3],100% and 93%
same,Population Pyknosed Nuclei (%),[3],7% and 17%
same,Population Tubulin-Different-Phenotype (%),[3],24% and 37%
same,Total Cell Count,[3],180 and 139
same,Population Apoptotic (%),[4],70% and 43%
same,Population Fragmented Nuclei (%),[4],19% and 43%
same,Population Healthy Nuclei (%),[4],66% and 44%
same,Population Hoechst High Intensity Objects (%),[4],6% and 8%
same,Population Mitochondria Different-Phenotype (%),[4],8% and 5%
same,Population Mitotic Cells (%),[4],29% and 56%
same,Population Normal (%),[4],93% and 91%
same,Population Pyknosed Nuclei (%),[4],14% and 11%
same,Population Tubulin-Different-Phenotype (%),[4],39% and 46%
same,Total Cell Count,[4],127 and 147
same,Population Apoptotic (%),[5],45% and 57%
same,Population Fragmented Nuclei (%),[5],16% and 41%
same,Population Healthy Nuclei (%),[5],77% and 48%
same,Population Hoechst High Intensity Objects (%),[5],3% and 6%
same,Population Membrane Permeable-Phenotype (%),[5],2% and 4%
same,Population Mitochondria Different-Phenotype (%),[5],1% and 9%
same,Population Mitotic Cells (%),[5],54% and 42%
same,Population Normal (%),[5],96% and 93%
same,Population Pyknosed Nuclei (%),[5],6% and 10%
same,Population Tubulin-Different-Phenotype (%),[5],26% and 37%
same,Total Cell Count,[5],182 and 147
same,Population Apoptotic (%),[6],80% and 50%
same,Population Fragmented Nuclei (%),[6],25% and 50%
same,Population Healthy Nuclei (%),[6],65% and 38%
same,Population Hoechst High Intensity Objects (%),[6],9% and 5%
same,Population Membrane Permeable-Phenotype (%),[6],0% and 16%
same,Population Mitochondria Different-Phenotype (%),[6],10%
same,Population Mitotic Cells (%),[6],20% and 50%
same,Population Normal (%),[6],90% and 94%
same,Population Pyknosed Nuclei (%),[6],9% and 10%
same,Population Tubulin-Different-Phenotype (%),[6],27% and 51%
same,Total Cell Count,[6],115 and 155
CN(C)C(=O)Cn1cc(-c2ccc(-c3cncc4ccccc34)cc2)cn1,Population Apoptotic (%),[1],47% and 32%
same,Population Healthy Nuclei (%),[1],72% and 46%
same,Population Hoechst High Intensity Objects (%),[1],0% and 5%
same,Population Membrane Permeable-Phenotype (%),[1],0% and 5%
same,Population Mitochondria Different-Phenotype (%),[1],5% and 2%
same,Population Mitotic Cells (%),[1],52% and 67%
same,Population Normal (%),[1],100% and 94%
same,Population Pyknosed Nuclei (%),[1],16% and 20%
same,Population Tubulin-Different-Phenotype (%),[1],31% and 54%
same,Total Cell Count,[1],139 and 161
same,Population Apoptotic (%),[2],33%
same,Population Healthy Nuclei (%),[2],69% and 42%
same,Population Hoechst High Intensity Objects (%),[2],4% and 9%
same,Population Mitochondria Different-Phenotype (%),[2],12% and 5%
same,Population Mitotic Cells (%),[2],66%
same,Population Normal (%),[2],95% and 90%
same,Population Pyknosed Nuclei (%),[2],16%
same,Population Tubulin-Different-Phenotype (%),[2],52% and 81%
same,Total Cell Count,[2],113 and 98
same,Population Apoptotic (%),[3],47% and 48%
same,Population Healthy Nuclei (%),[3],73% and 38%
same,Population Hoechst High Intensity Objects (%),[3],5%
same,Population Membrane Permeable-Phenotype (%),[3],0% and 7%
same,Population Mitochondria Different-Phenotype (%),[3],3% and 5%
same,Population Mitotic Cells (%),[3],52% and 51%
same,Population Normal (%),[3],94%
same,Population Pyknosed Nuclei (%),[3],14% and 20%
same,Population Tubulin-Different-Phenotype (%),[3],37% and 61%
same,Total Cell Count,[3],137 and 156
same,Population Apoptotic (%),[4],50% and 41%
same,Population Fragmented Nuclei (%),[4],20% and 41%
same,Population Healthy Nuclei (%),[4],62% and 43%
same,Population Hoechst High Intensity Objects (%),[4],8% and 5%
same,Population Membrane Permeable-Phenotype (%),[4],0% and 11%
same,Population Mitochondria Different-Phenotype (%),[4],12% and 8%
same,Population Mitotic Cells (%),[4],50% and 58%
same,Population Normal (%),[4],91% and 94%
same,Population Pyknosed Nuclei (%),[4],17% and 15%
same,Population Tubulin-Different-Phenotype (%),[4],59% and 85%
same,Total Cell Count,[4],113 and 85
same,Population Apoptotic (%),[5],76% and 44%
same,Population Fragmented Nuclei (%),[5],21% and 36%
same,Population Healthy Nuclei (%),[5],65% and 40%
same,Population Hoechst High Intensity Objects (%),[5],6% and 7%
same,Population Membrane Permeable-Phenotype (%),[5],3% and 5%
same,Population Mitochondria Different-Phenotype (%),[5],8% and 7%
same,Population Mitotic Cells (%),[5],23% and 55%
same,Population Normal (%),[5],93% and 92%
same,Population Pyknosed Nuclei (%),[5],12% and 22%
same,Population Tubulin-Different-Phenotype (%),[5],57% and 77%
same,Total Cell Count,[5],144 and 141
same,Population Fragmented Nuclei (%),[6],24% and 47%
same,Population Healthy Nuclei (%),[6],54% and 44%
same,Population Hoechst High Intensity Objects (%),[6],9% and 0%
same,Population Membrane Permeable-Phenotype (%),[6],0% and 8%
same,Population Mitochondria Different-Phenotype (%),[6],20% and 13%
same,Population Normal (%),[6],90% and 99%
same,Population Pyknosed Nuclei (%),[6],20% and 7%
same,Population Tubulin-Different-Phenotype (%),[6],55% and 73%
same,Total Cell Count,[6],117 and 102
